Laboratory results published in paper PMC9118414 (ACS Omega, 2022).

Columns and labels:
Experiment in all cases: Acute cytotoxicity, sulforhodamine B
Assay type in all cases: cell-based
[1] = system: HEK293 human embryonic kidney cells; settings: HEK293, 72 h, read-out: IC50 on cell viability, HEK293
[2] = system: A549 nonsmall cell lung carcinoma; settings: Homo sapiens, A549, 72 h, read-out: IC50 on cell viability, A549
[3] = system: HL60 promyelocytic leukemia; settings: Homo sapiens, HL-60, 72 h, read-out: IC50 on cell viability, HL60
[4] = system: peripheral blood mononuclear cells (PBMC); settings: Homo sapiens, 72 h, read-out: IC50 on cell viability, PBMC
How it was run: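 PBMC were collected from healthy volunteers and kept in RPMI 1640 with 10% FBS and antibiotics at 37 °C, 5% CO2. 1.0 × 10^5 cells were exposed to various test-compound concentrations for 72 h. Viability read by sulforhodamine B assay. IC50 derived by curve fitting; values are means of three independent experiments.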

[5] = system: PC3 prostate adenocarcinoma; settings: Homo sapiens, 72 h, read-out: IC50 on cell viability, PC3

Compound `COc1cccc2c1C(=O)c1c(O)c3c(c(O)c1C2=O)C[C@@](O)(C(=O)CO)C[C@@H]3O[C@H]1C[C@H](N)[C@H](O)[C@H](C)O1` [Doxorubicin] has an IC50 [1] of 4.8 ± 2 µM, an IC50 [2] of 1.8 ± 0.9 µM and an IC50 [3] of 0.07 ± 0.04 µM. It also gave an IC50 [4] of 5.2 ± 1.8 µM and an IC50 [5] of 2.7 ± 1.3 µM.
